Test results reported in ChEMBL document CHEMBL1123732, “Flavones. 1. Synthesis and antihypertensive activity of (3-phenylflavonoxy)propanolamines without beta-adrenoceptor antagonism” (J Med Chem, 1987).
Blank lines part the entries; values can stand above or below the compound they belong to. The source made the active and inactive calls. The rule behind the calls is not given here.

What was measured:
Rattus norvegicus [1] = experiment: Percentage of fall in systolic blood pressure (SBP) at the following hours after dosing at 75 mg/kg (po) at 5 hr in spontaneously hypertensive rats(SHR); NS means not significant; format: functional, organism-based; parameters: dose 75 mg/kg; details: Artery
Summary of the method: (§1)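 Male spontaneously hypertensive rats (Wistar-Kyoto strain), unanesthetized, dosed orally; systolic pressure measured by indirect tail cuff. Before each reading, rats warmed at 35-37 °C for 15-20 min to dilate the caudal artery. Five rats per treatment group; result is percentage fall in systolic pressure versus untreated control. Significance tested against control.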

Rattus norvegicus [2] = experiment: […] systolic blood pressure (SBP) for compound-treated group relative to the value for untreated control at 75 mg/kg dose (po) in spontaneously hypertensive rats(SHR); format: functional, Artery; summary of the method: as §1
Rattus norvegicus [3] = experiment: Percentage of fall in systolic blood pressure (SBP) at the following hours after dosing at 75 mg/kg (po) at 7.5 hr in spontaneously hypertensive rats(SHR); NS means not significant; format: functional, organism-based; parameters: dose 75 mg/kg; details: Artery; summary of the method: as §1
Rattus norvegicus [4] = experiment: Percentage of fall in systolic blood pressure (SBP) at the following hours after dosing at 75 mg/kg (po) at 2 hr in spontaneously hypertensive rats(SHR); NS means not significant; format: functional, organism-based; parameters: dose 75 mg/kg; details: Artery; summary of the method: as §1
Rattus norvegicus [5] = experiment: Percentage of fall in systolic blood pressure (SBP) at the following hours after dosing at 75 mg/kg (po) at 24 hr in spontaneously hypertensive rats(SHR); NS means not significant; format: functional, organism-based; parameters: dose 75 mg/kg; details: Artery; summary of the method: as §1
Rattus norvegicus [6] = experiment: Evaluated for the percentage inhibition of the depressor response of isoproterenol (0.25 mg/kg, iv) in spontaneously hypertensive rats at 150 mg/kg perorally; NI means no inhibition at 10 mg/kg, iv; format: functional, organism-based
Summary of the method: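 Male SHR, three per group, dosed orally 150 mg/kg as suspension in 4% Clearjel. At 4 h, anesthetized with sodium pentobarbital (45 mg/kg, ip); femoral artery and vein cannulated; arterial pressure monitored continuously. Isoproterenol given iv in 0.1 mL saline; depressor response compared with Clearjel vehicle-treated rats as percentage inhibition.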

Rattus norvegicus [7] = experiment: Percentage of fall in systolic blood pressure (SBP) at the following hours after dosing at 17 mg/kg (po) at 2 hr in spontaneously hypertensive rats(SHR); format: functional, Artery; summary of the method: as §1
Rattus norvegicus [8] = experiment: Percentage of fall in systolic blood pressure (SBP) at the following hours after dosing at 17 mg/kg (po) at 24 hr in spontaneously hypertensive rats(SHR);NS means not significant; format: functional, organism-based; parameters: dose 17 mg/kg; details: Artery; summary of the method: as §1
Rattus norvegicus [9] = experiment: Percentage of fall in systolic blood pressure (SBP) at the following hours after dosing at 17 mg/kg (po) at 7.5 hr in spontaneously hypertensive rats(SHR); format: functional, Artery; summary of the method: as §1
Rattus norvegicus [10] = experiment: Percentage of fall in systolic blood pressure (SBP) at the following hours after dosing at 17 mg/kg (po) at 5 hr in spontaneously hypertensive rats(SHR); format: functional, Artery; summary of the method: as §1
Rattus norvegicus [11] = experiment: […] systolic blood pressure (SBP) for compound-treated group relative to the value for untreated control at 17 mg/kg dose (po) in spontaneously hypertensive rats(SHR); format: functional, Artery; summary of the method: as §1
Rattus norvegicus [12] = experiment: Percentage of fall in systolic blood pressure (SBP) at the following hours after dosing at 8 mg/kg (po) at 24 hr in spontaneously hypertensive rats(SHR);NS means not significant; format: functional, organism-based; parameters: dose 8 mg/kg; details: Artery; summary of the method: as §1
Rattus norvegicus [13] = experiment: Percentage of fall in systolic blood pressure (SBP) at the following hours after dosing at 8 mg/kg (po) at 5 hr in spontaneously hypertensive rats(SHR);NS means not significant; format: functional, organism-based; parameters: dose 8 mg/kg; details: Artery; summary of the method: as §1
Adrenergic receptor beta [14] = molecular target: T1, Adrenergic receptor beta (Rattus norvegicus, UniProt P18090+P10608+P26255); experiment: Evaluated for beta-receptor affinity, determined in rat brain membrane fraction with [3H]- dihydroalprenolol; format: cell membranes
Summary of the method: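 Rat brain with cerebellum removed, homogenized in ice-cold 50 mM Tris-HCl pH 8.0 and spun at 50000g for 15 min, pellet washed once more the same way. Binding used 0.4-0.6 mg protein, 1 nM [3H]dihydroalprenolol, 50 mM Tris pH 8.0, and 5-10 competitor concentrations. IC50 read visually from a semilog plot; Ki from Cheng-Prusoff with KD approximately 1 nM.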

Rattus norvegicus [15] = experiment: […] systolic blood pressure (SBP) for compound-treated group relative to the value for untreated control at 8 mg/kg dose (po) in spontaneously hypertensive rats(SHR); format: functional, Artery; summary of the method: as §1
Rattus norvegicus [16] = experiment: Percentage of fall in systolic blood pressure (SBP) at the following hours after dosing at 8 mg/kg (po) at 2 hr in spontaneously hypertensive rats(SHR); format: functional, Artery; summary of the method: as §1
Rattus norvegicus [17] = experiment: Percentage of fall in systolic blood pressure (SBP) at the following hours after dosing at 8 mg/kg (po) at 7.5 hr in spontaneously hypertensive rats(SHR); format: functional, Artery; summary of the method: as §1
Rattus norvegicus [18] = experiment: Percentage of fall in systolic blood pressure (SBP) after dosing at 17 mg/kg (po) at 2 hr in spontaneously hypertensive rats(SHR). NS means not significant; format: functional, organism-based; parameters: dose 17 mg/kg; details: Artery; summary of the method: as §1
Rattus norvegicus [19] = experiment: Percentage of fall in systolic blood pressure (SBP) after dosing at 8 mg/kg (po) at 2 hr in spontaneously hypertensive rats(SHR). NS means not significant; format: functional, organism-based; parameters: dose 8 mg/kg; details: Artery; summary of the method: as §1
Adrenergic receptor beta [20] = molecular target: T1, Adrenergic receptor beta; experiment: Evaluated for beta-receptor affinity determined in rat brain membrane fraction with [3H]- dihydroalprenolol; format: cell membranes
Rattus norvegicus [21] = experiment: Percentage of fall in systolic blood pressure (SBP) after dosing at 8 mg/kg (po) at 7.5 hr in spontaneously hypertensive rats(SHR); format: functional, Artery; summary of the method: as §1
Rattus norvegicus [22] = experiment: Percentage of fall in systolic blood pressure (SBP) after dosing at 17 mg/kg (po) at 24 hr in spontaneously hypertensive rats(SHR); format: functional, Artery; summary of the method: as §1
Rattus norvegicus [23] = experiment: Percentage of fall in systolic blood pressure (SBP) at the following hours after dosing at 8 mg/kg (po) at 5 hr in spontaneously hypertensive rats(SHR); format: functional, Artery; summary of the method: as §1
Rattus norvegicus [24] = experiment: Percentage of fall in systolic blood pressure (SBP) after dosing at 8 mg/kg at 24 hr in spontaneously hypertensive rats(SHR). NS means not significant; format: functional, organism-based; parameters: dose 8 mg/kg; details: Artery; summary of the method: as §1
Rattus norvegicus [25] = experiment: Percentage of fall in systolic blood pressure (SBP) after dosing at 17 mg/kg (po) at 5 hr in spontaneously hypertensive rats(SHR); format: functional, Artery; summary of the method: as §1
Rattus norvegicus [26] = experiment: Percentage of fall in systolic blood pressure (SBP) after dosing at 17 mg/kg (po) at 7.5 hr in spontaneously hypertensive rats(SHR); format: functional, Artery; summary of the method: as §1
Rattus norvegicus [27] = experiment: Evaluated for the percentage inhibition of the depressor response of isoproterenol (0.25 mg/kg, iv) in spontaneously hypertensive rats at 150 mg/kg peroral dose;NI means no inhibition at 10 mg/kg, iv
Rattus norvegicus [28] = experiment: Percentage of fall in systolic blood pressure (SBP) at the following hours after dosing at 75 mg/kg (po) at 24 hr in spontaneously hypertensive rats(SHR); format: functional, Artery; summary of the method: as §1
Rattus norvegicus [29] = experiment: Percentage of fall in systolic blood pressure (SBP) at the following hours after dosing at 75 mg/kg (po) at 7.5 hr in spontaneously hypertensive rats(SHR); format: functional, Artery; summary of the method: as §1
Rattus norvegicus [30] = experiment: Percentage of fall in systolic blood pressure (SBP) at the following hours after dosing at 75 mg/kg (po) at 2 hr in spontaneously hypertensive rats(SHR); format: functional, Artery; summary of the method: as §1
Rattus norvegicus [31] = experiment: Percentage of fall in systolic blood pressure (SBP) at the following hours after dosing at 75 mg/kg (po) at 5 hr in spontaneously hypertensive rats(SHR); format: functional, Artery; summary of the method: as §1
Rattus norvegicus [32] = experiment: Evaluated for the percentage inhibition of the depressor response of isoproterenol (0.25 mg/kg, iv) in spontaneously hypertensive rats at 150 mg/kg peroral dose; NI means no inhibition at 10 mg/kg, iv
Rattus norvegicus [33] = experiment: Percentage of fall in systolic blood pressure (SBP) at the following hours after dosing at 75 mg/kg (po) at 2 hr in spontaneously hypertensive rats(SHR):NS means not significant; format: functional, organism-based; parameters: dose 75 mg/kg; details: Artery; summary of the method: as §1

Structure (SMILES): CCCCCNCC(O)COc1ccc2c(=O)c(-c3ccccc3)c(-c3ccccc3)oc2c1 (configuration not stated)
Decrease in SBP (Rattus norvegicus [1]): inactive
SBP (Rattus norvegicus [2]): 191 mmHg
Decrease in SBP (Rattus norvegicus [3]): inactive
Decrease in SBP (Rattus norvegicus [4]): inactive
Decrease in SBP (Rattus norvegicus [5]): inactive

Ki (Adrenergic receptor beta [14]): > 0.00005 M
Structure (SMILES): O=c1c(-c2ccccc2)c(-c2ccccc2)oc2cc(OCC(O)CNC3CC3)ccc12 (configuration not stated)
inhibition (Rattus norvegicus [6]): inactive
Decrease in SBP (Rattus norvegicus [7]): 10%
Decrease in SBP (Rattus norvegicus [8]): inactive
Decrease in SBP (Rattus norvegicus [9]): 18%
Decrease in SBP (Rattus norvegicus [10]): 23%
SBP (Rattus norvegicus [11]): 193 mmHg
Decrease in SBP (Rattus norvegicus [12]): inactive
Decrease in SBP (Rattus norvegicus [13]): inactive
SBP (Rattus norvegicus [15]): 188 mmHg
Decrease in SBP (Rattus norvegicus [16]): 7%
Decrease in SBP (Rattus norvegicus [17]): 10%

Ki (Adrenergic receptor beta [20]): > 0.00005 M
Structure (SMILES): CC(C)NCC(O)COc1ccc2c(=O)c(-c3ccccc3)c(-c3ccccc3)oc2c1.Cl (configuration not stated)
Decrease in SBP (Rattus norvegicus [18]): inactive
inhibition (Rattus norvegicus [6]): inactive
Decrease in SBP (Rattus norvegicus [19]): inactive
Decrease in SBP (Rattus norvegicus [21]): 8%
Decrease in SBP (Rattus norvegicus [22]): 11%
Decrease in SBP (Rattus norvegicus [23]): 10%
SBP (Rattus norvegicus [11]): 195 mmHg
Decrease in SBP (Rattus norvegicus [24]): inactive
Decrease in SBP (Rattus norvegicus [25]): 14%
SBP (Rattus norvegicus [15]): 198 mmHg
Decrease in SBP (Rattus norvegicus [26]): 20%

Structure (SMILES): Cl.O=c1c(-c2ccccc2)c(-c2ccccc2)oc2cc(OCC(O)CNC3CCCC3)ccc12 (configuration not stated)
inhibition (Rattus norvegicus [27]): inactive
SBP (Rattus norvegicus [2]): 200 mmHg
Decrease in SBP (Rattus norvegicus [28]): 18%
Decrease in SBP (Rattus norvegicus [29]): 23%
Decrease in SBP (Rattus norvegicus [30]): 10%
Decrease in SBP (Rattus norvegicus [31]): 23%

Structure (SMILES): O=c1c(-c2ccccc2)c(-c2ccccc2)oc2cc(OCC(O)CNC3CCCCC3)ccc12 (configuration not stated)
SBP (Rattus norvegicus [2]): 216 mmHg
Decrease in SBP (Rattus norvegicus [28]): 16%
Decrease in SBP (Rattus norvegicus [29]): 13%
Decrease in SBP (Rattus norvegicus [4]): inactive
Decrease in SBP (Rattus norvegicus [31]): 10%

Structure (SMILES): CCCN(C)CC(O)COc1ccc2c(=O)c(-c3ccccc3)c(-c3ccccc3)oc2c1.O=C(O)/C=C\C(=O)O (configuration not stated)
inhibition (Rattus norvegicus [32]): inactive
SBP (Rattus norvegicus [2]): 199 mmHg
Decrease in SBP (Rattus norvegicus [28]): 18%
Decrease in SBP (Rattus norvegicus [29]): 10%
Decrease in SBP (Rattus norvegicus [30]): 7%
Decrease in SBP (Rattus norvegicus [31]): 9%

Structure (SMILES): C=CCNCC(O)COc1ccc2c(=O)c(-c3ccccc3)c(-c3ccccc3)oc2c1 (configuration not stated)
inhibition (Rattus norvegicus [32]): inactive
SBP (Rattus norvegicus [2]): 197 mmHg
Decrease in SBP (Rattus norvegicus [33]): inactive
Decrease in SBP (Rattus norvegicus [28]): 9%
Decrease in SBP (Rattus norvegicus [29]): 11%
Decrease in SBP (Rattus norvegicus [31]): 10%
